From ChEMBL document CHEMBL4513216, “Probing the Open Global Health Chemical Diversity Library for Multistage-Active Starting Points for Next-Generation Antimalarials” (ACS Infect Dis, 2020)

Test: Toxicity liver stage against HepG2, at 10uM
Assay type: cell-based
Parameters: test concentration 10 uM, cell line HepG2-A16-CD81EGFP
Details: human, HepG2-A16-CD81EGFP cells; read-out: INHIBITION
Outline: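 Uninfected HepG2-A16-CD81EGFP cells, 3 × 10^3 per well, 1536-well, plated on prespotted compound at 10 μM final, parasite-free screening media added to match infected plates; puromycin 10 μM positive, DMSO 0.5% negative; run in parallel with 48 h PbLuc assay at 37 °C, 5% CO2; viability by CellTiter-Glo luminescence, normalized to controls.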

Structure (SMILES)	cytotoxicity at 10 µM [%]
O=C(Cn1nc2c(cc1=O)CSCC2)N[C@@H](Cc1ccccc1)C(=O)O	-3.14
CCN(c1ccsc1C(=O)N1CCSCC1)S(=O)(=O)c1ccc(Cl)cc1	14.5
Cc1ccccc1NC(=O)N1CC[C@@H]2CN(C)S(=O)(=O)[C@@H]2CC1	4
CN1CCCN(C(=O)c2cc3c(s2)CCN3C(=O)C2CC2)CC1	6.74
O=c1cc(Cn2cncn2)nc2n1CCCN(CC1CCOCC1)C2	7.77
CN(C)Cc1cc(=O)n2c(n1)CN(CC1CCOCC1)CCC2	6.37
O=C(c1ccco1)N1CCN2C[C@H](Oc3cncnc3)C[C@H]2C1	-2.97
Cc1nc([C@H]2C[C@H]3CN(C(=O)c4ccoc4C)CC[C@@H]3O2)no1	0.369
O=C(Cc1ccc2c(c1)OCCCO2)Nc1nnn[nH]1	-4.66
COC(=O)CNC(=O)c1c(-n2cnnn2)sc2c1CCCC2	10.6
CC(C)(C)n1ncc2c1NC(=O)CC2c1cccc(O)c1 (centres undefined)	-6.36
CNS(=O)(=O)c1cnccc1N1CCN(C(C)C)CC1	-2.02
CC(C)S(=O)(=O)c1nnc(CCNC(=O)OC(C)(C)C)o1	9.28
Cc1cc2[nH]c(O)nc2cc1NCc1ccc(F)cc1	16.1
CCCn1ccc(C(=O)Nc2ccc3c(c2)C(C)(C)C(=O)N3C)n1	8.44
O=C(C1CC1)N1CCC(Nc2nc(O)cc(-c3ccsc3)n2)CC1	5.29
O=S(=O)(c1cn[nH]c1)N1CCC(O)(CN2CCC(F)(F)CC2)C1 (centres undefined)	5.92
CCN(CC)S(=O)(=O)NCc1ccc(-c2ccc(C(N)=O)c(C)n2)cc1	2.77
Cc1nc(CN2CC(CCCc3ccccn3)(C(=O)N(C)C)C2)co1	7.43
CN(C)C(=O)CN1CCC2(CC1)CN(S(C)(=O)=O)Cc1ccccc1O2	0.56
COCCN1CCCC(c2cncc(Oc3ccccc3OC)n2)C1 (centres undefined)	-22.8
CC(=O)N1CCc2nnc(C3CCCN3CC3CCCCC3)n2CC1 (centres undefined)	-1.54

Structure (SMILES)	cytotoxicity at 10 µM [%]
c1ccc(-c2cc(CNCCN3CCCC3)c3nnnn3c2)cc1	-17.4
Cc1nc2ccc(C(=O)N3CC[C@H](O)[C@@H](N4CCOCC4)CC3)cc2[nH]1	-8.32
CS(=O)(=O)c1cn[nH]c1C1CCCCN1C(=O)Cc1cccnc1 (centres undefined)	-30.7
CC(NC(=O)NC1CCN(Cc2ccccn2)CC1)c1nncn1C (centres undefined)	0.335
O=C(C1CCOCC1)N(CCc1ccccc1)C1CCOC1 (centres undefined)	4.77
Cc1occc1C(=O)NCC(=O)N1CCCC(c2ccccc2)CC1 (centres undefined)	6.35
Cc1nc2cc(=O)[nH]n2c(C)c1CNC(=O)C(C)Cc1ccccc1 (centres undefined)	-7.27
Cc1ccc(C(CNC(=O)c2cc(=O)c3ccccc3[nH]2)N(C)C)cc1 (centres undefined)	-14.6
Cc1csc(CN(C)C2CCN(c3sccc3C#N)C2=O)n1 (centres undefined)	5.44
CC(C)C1CN(C(=O)c2cc(F)cc3[nH]cnc23)CCS1 (centres undefined)	1.97
COc1ccc(Cl)cc1CN(CC(N)=O)C(C)C	1.49
CC(=O)N1CC(C)CN(C(=O)c2cscn2)c2ccccc21 (centres undefined)	1.98
O=C(CS(=O)(=O)Cc1ccc(Br)cc1F)Nc1cn[nH]c1	-9.2
Cn1c(CCNC(=O)Nc2cn[nH]c2)nc2ccc(F)cc21	-6.97
O=C(CN1CCCc2cc(F)cc(F)c21)Nc1ccc(Br)cn1	11
CC(C)(NC(=O)c1cnc(C(C)(C)C)s1)C(N)=O	-4.04
Cc1ccc(C(=O)N(C)CC(=O)N2CCCC2)c(C)c1	-0.705
CCC(=O)NCC1(O)CCC(C(C)(C)C)CC1 (centres undefined)	5.81
O=C(CCc1nnc(-c2ccsc2)o1)NCC1CCN(C2CC2)C1 (centres undefined)	-1.73
Cc1csc(CCNC(=O)N2CCC(n3cccc3)CC2)n1	3.98
CC(O)(CNC(=O)NCCc1ccc2c(c1)CCO2)c1ccccc1 (centres undefined)	6.36
CN(C)c1nc2sc(C(=O)N3CCNC(=O)CC3)cc2s1	-10.1

Structure (SMILES)	cytotoxicity at 10 µM [%]
Cc1cc(C)n(CC2CCN(CC(O)CN3CCOCC3)CC2)n1 (centres undefined)	-7.35
CCCS(=O)(=O)N1CCC(Nc2c(F)cc(C#N)cc2F)CC1	1.34
Cc1ccc(F)cc1C(=O)OCC1CCCN1C(N)=O (centres undefined)	5.01
COc1cc(OC)cc(N2CCC(NCc3occc3C)C2=O)c1 (centres undefined)	0.995
COCCc1noc(CN2CCCC2c2noc(C)n2)n1 (centres undefined)	4.73
COCCn1ccc2cc(NC(=O)N(C)C(C)CSC)ccc21 (centres undefined)	0.08
COCCOCC(=O)Nc1ccc(C)cc1Br	-6.99
Cc1nc(C2(NCC(=O)NC(=O)Nc3ccccc3)CCCCC2)no1	30.4
CC(C)COCCC(=O)Nc1c(-c2ccc(F)cc2)ncn1C	-1.18
CS(=O)(=O)NCC1CCCN(C(=O)c2ccc3c(c2)CCC3)C1 (centres undefined)	-5.52
CCNC(=O)N(Cc1cccc(OC)c1)C1CCC(O)CC1 (centres undefined)	-4.83
O=C(c1ncoc1C1CCCO1)N1CCCC2(CCCCC2)C1 (centres undefined)	-5.14
CC(C)(C)CNS(=O)(=O)C1CS(=O)(=O)c2ccccc21 (centres undefined)	14.3
Cn1ccnc1CNc1ccc(F)c(N2CCCS2(=O)=O)c1	-1.45
Cc1nn(C)c(C)c1NC(=O)CNc1ccc(F)c(C(F)(F)F)c1	0.0371
Cc1cncc(C(=O)N2CCOc3nc(C)ccc32)c1	5.19
NC(=O)NC(=O)CCn1ccc(-c2ccccc2)n1	5.2
O=C(NCC1(c2ccc(F)cc2)CC1)N1CCC2(CCOC2)C1 (centres undefined)	-6.72
CC(NC1CCN(CCS(C)(=O)=O)CC1)c1cnn(C(C)C)c1 (centres undefined)	-0.132
CNS(=O)(=O)c1ccc(C(=O)Nc2ccc3c(c2)C(=O)NC3)cc1	-8.04
COCCN(Cc1ccc(F)cc1C#N)CC(F)(F)F	-3.02
CN(CCC(F)(F)F)c1nc2ccccc2c(=O)[nH]1	-5.11

Structure (SMILES)	cytotoxicity at 10 µM [%]
COc1ccc(-c2nc(CC(=O)N(C)CCC#N)cs2)cc1OC	0.19
COC(=O)c1cccc(NCC(=O)NC(N)=O)c1	6.88
CCS(=O)(=O)CC(=O)NC(c1ccccc1)C1CCCCC1 (centres undefined)	-4.01
Cc1nccc(C(=O)N2CCCN(Cc3cnn(C(C)C)c3)CC2)n1	-0.239
CCN1CCNC(=O)C12CCN(C(=O)c1ccccn1)CC2	-0.514
CCOCC1CN(S(C)(=O)=O)Cc2nn(C)cc21 (centres undefined)	-95.9
Cn1cccc1C(=O)N1CCc2onc(Cn3cccn3)c2C1	-4.72
CCS(=O)(=O)N1CCC2(CC1)CC(CC(=O)NC1CC1)c1ccccc12 (centres undefined)	-1.72
O=C(CC1CC1)NCc1cn2c(n1)CN(C(=O)c1cccnc1)CC2	1.03
CCOc1ccccc1CC(=O)N1C[C@@H](C(=O)O)[C@H](c2ccncc2)C1	9.15
CN(C(=O)COc1ccc(F)cc1)[C@@H]1CS(=O)(=O)C[C@H]1O	-2.62
CCNC(=O)[C@@H]1C[C@@H](NC(=O)c2cnc[nH]c2=O)CN1Cc1ccsc1	-6.94
COc1nc2c(cc1C(=O)N(C)Cc1[nH]nc3c1CCC3)CCC2	-1.77
COc1ccc(CN2CCCC2)cc1Oc1ccc(NC(C)=O)cc1	-1.1
COc1ncccc1C1CC(=O)NCc2nc3sccn3c21 (centres undefined)	3.86
CCc1nc(CN(CCc2ccccc2)C2CCN(C)CC2)no1	-0.355
CCc1cc(C(=O)N2CC[C@@H](c3ccc4c(c3)OCO4)[C@H](O)C2)[nH]n1	-3.87
Cc1ccc2nc(C3CCCN3Cc3scnc3C)[nH]c2c1 (centres undefined)	8.2
CSc1ccccc1NC(=O)N1C[C@@H](N(C)C)[C@H](c2ccc(C)cc2)C1	-12
COc1ccc([C@@H]2C[C@H](NC(C)=O)C[C@H](Cc3ccccc3)O2)cn1	5.46
Cc1cc(N(C)Cc2noc(C)n2)n2nc(C)c(C)c2n1	14.4
COC(=O)C1CCN(C(=O)c2ccc(NS(C)(=O)=O)c(C)c2)CC1	-1.04

Structure (SMILES)	cytotoxicity at 10 µM [%]
CCOc1ncccc1NC(=O)N1CCN(c2ccc(O)cc2)CC1	-9.92
CN1CCOC(CNC(=O)CCCOc2cccc(F)c2)C1 (centres undefined)	-5.1
CC(C)(O)CN1CCN(C(=O)c2cccc3cccnc23)CC1	-10.7
O=C(NCc1cccnc1)Nc1cc(C(F)(F)F)c[nH]c1=O	-1.78
Cc1cc(C)c(CNC(=O)N2CCN(c3nccs3)CC2)c(=O)[nH]1	-20.9
COCC(c1cccc(C(F)(F)F)c1)N(C)C(=O)c1ccccn1 (centres undefined)	-12
CS(=O)(=O)NCCCN1CCCC1c1cccc(Br)c1 (centres undefined)	-2.51
Cn1c(NCC(O)c2ccccc2F)c(C#N)c(=O)n(C)c1=O (centres undefined)	-12.5
CSCC(=O)N1CCCCC1Cn1cc(C)cn1 (centres undefined)	-8.24
c1ccc(CCCN2CC(n3cccn3)C2)cc1	-3.83
O=C(NCc1ccccn1)NC1CCOc2ccccc21 (centres undefined)	-8.99
COc1cc(C(=O)NS(=O)(=O)c2cccc(C#N)c2)cc(Cl)c1OC	-3.93
CCc1noc(CN2CCCN(C(N)=O)CC2)n1	-4.12
CCc1nc(CN2CCCC(NCc3cnn(C(C)(C)C)c3)C2)no1 (centres undefined)	-6.77
CCOc1cc(/C=C/c2ncc(C(=O)O)s2)cc(Cl)c1OC	8.13
COc1ccc(C(=O)NCCc2nnc3ccccn23)c(OC)c1	9.6
O=C(c1ccco1)N1CC[C@H]2[C@H]1CC(=O)N2c1cccnc1	-95.8
O=C(NCc1cccs1)[C@H]1CC[C@@H]2[C@@H](CCN2Cc2ccoc2)O1	-0.317
COCCC(=O)N1CCOCC2(CCN(Cc3cccs3)C2)C1 (centres undefined)	-7.83
COCC(=O)NC1CC2(CCN(CCF)CC2)Oc2ccccc21 (centres undefined)	-0.864
COc1cc(N2CC[C@H]3O[C@@H](C(=O)NC4CCCC4)CC[C@H]32)ncn1	13.2
